Screening data as filed in PubChem.
HUVEC inhibit: inhibitors of HUVEC proliferation, primary screen, cell-based, 384-well | CellTiter-Glo luminescence, 72 h; stronger effect = lower value | viability, % at 10 µM (by protocol) | 86,000 compounds, 1.1% hits | AID 648, 2007;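 active = viability at or below 30%; inactive = viability above 30%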;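 note: 100% = median luminescence of DMSO-only cell control wells on each plate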
PTEN del growth: growth suppression of PTEN-null HCT116, primary screen, cell-based, CellTiter-Glo; HCT116 PTEN-null viability, 60 h; stronger effect = lower value; viability, % at 10 µM; 140,000 compounds, 1.2% hits; AID 827, 2007;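 active = viability at or below a set limit, 4 SD under the median of all tested compounds, cut at about 3.7% in these data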;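 note: PTEN knockout HCT116 line with beta catenin targeted HCT116 as companion control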
PTK2B oligo ant: antagonists of Pyk2 self-association, primary screen, Q293 cells, FERM NanoBiT luminescence, HTS; Protein-tyrosine kinase 2-beta (Homo sapiens), Q14289; stronger effect = lower value; z-score (the deposit names both 25 µM and 10 µM); 99,000 compounds, 0.83% hits; AID 1347419, 2020;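 active = Z-score of -3 or lower, scaled per plate to the spread of control and sample wells; inactive = z-score above -3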;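 note: negative z-score means lost luminescence so less FERM oligomerization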
Target sequence (Q14289 whole entry, looked up): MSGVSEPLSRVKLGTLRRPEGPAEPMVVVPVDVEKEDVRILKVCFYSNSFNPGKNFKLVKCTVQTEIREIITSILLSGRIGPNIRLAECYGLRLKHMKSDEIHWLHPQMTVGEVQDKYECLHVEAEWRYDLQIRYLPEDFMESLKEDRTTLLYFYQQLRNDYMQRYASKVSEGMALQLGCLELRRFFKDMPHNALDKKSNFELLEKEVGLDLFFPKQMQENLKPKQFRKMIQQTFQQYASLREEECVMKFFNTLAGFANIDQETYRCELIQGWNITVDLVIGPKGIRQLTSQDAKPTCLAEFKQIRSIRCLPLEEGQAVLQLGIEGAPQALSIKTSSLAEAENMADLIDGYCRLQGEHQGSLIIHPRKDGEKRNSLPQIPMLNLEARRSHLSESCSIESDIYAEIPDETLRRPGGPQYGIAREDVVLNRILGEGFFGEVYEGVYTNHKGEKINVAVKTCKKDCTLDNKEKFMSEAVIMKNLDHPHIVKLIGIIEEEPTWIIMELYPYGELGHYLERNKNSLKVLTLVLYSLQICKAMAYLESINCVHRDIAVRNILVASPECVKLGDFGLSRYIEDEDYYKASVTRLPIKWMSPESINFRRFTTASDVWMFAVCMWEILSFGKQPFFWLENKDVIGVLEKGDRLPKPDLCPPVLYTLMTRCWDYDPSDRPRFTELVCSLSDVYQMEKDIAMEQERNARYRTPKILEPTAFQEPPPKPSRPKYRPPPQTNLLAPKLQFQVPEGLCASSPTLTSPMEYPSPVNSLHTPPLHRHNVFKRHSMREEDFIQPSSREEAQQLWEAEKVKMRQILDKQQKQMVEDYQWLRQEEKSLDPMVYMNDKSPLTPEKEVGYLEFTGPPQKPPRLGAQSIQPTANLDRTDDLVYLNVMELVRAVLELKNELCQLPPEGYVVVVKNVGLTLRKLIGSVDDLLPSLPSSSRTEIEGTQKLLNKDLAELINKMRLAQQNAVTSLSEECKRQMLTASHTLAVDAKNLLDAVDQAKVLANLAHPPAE
Lung fibro prol: antiproliferative effect on LL 47 fibroblasts – human, LL 47 cells, CellTiter-Glo luminescence, primary screen. LL 47 human lung fibroblast viability, ATP luminescence; stronger effect = lower value. viability, % at 10 µM. 85,000 compounds, 1.1% hits;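 active = viability at or below 50% in the single dose screen; inactive = viability above 50%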;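 note: compound exposure lasted 72 h before the ATP readout; 100% = median luminescence of untreated cell-only wells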
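material = human LL 47 lung fibroblast cells | dosing = compounds added from tenfold dosing solution, 0.1% DMSO final | timing = overnight cell rest, 72 h compound treatment at 37 °C | measured by = CellTiter-Glo luminescence measuring cellular ATP | evaluation = % viability versus median cells-only luminescence | control set = cell-only wells, no compound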
bCat KO growth: primary screen for growth suppressors in beta-catenin knockout HCT116 cells (colon tumor, human). HCT116 beta-catenin knockout viability, CellTiter-Glo, 60 h; stronger effect = lower value. viability, % at 10 µM. 140,000 compounds, 1.5% hits. AID 818, 2007;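 active = viability at or under a set limit, the compound median less 4 SD, cut at about 6% in these data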;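 note: 0% = Hyamine 1622 control at 20 µM and 100% = untreated cell control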
H69AR inhibit: proliferation blockers of H69AR lung cancer cells, primary screen, cell-based, human, 86K library; H69AR lung tumor viability, ATP luminescence, 72 h; stronger effect = lower value; viability, % at 10 µM; 85,000 compounds, 6% hits;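 active = viability at or below 40%; inactive = viability above 40%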;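 note: multidrug resistant small cell line overexpressing MRP-1 efflux transporter; 100% = mean luminescence of untreated control wells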
Numbers without * were called inactive; nt = not tested or not shown. Shown is part of a subset that was picked to be rich in hits.

SMILES	HUVEC inhibit	PTEN del growth	PTK2B oligo ant	Lung fibro prol	bCat KO growth	H69AR inhibit
O=[N+]([O-])c1c(NCCCO)cc(Sc2ccc(Cl)cc2)c2nonc12	nt	1.2*	nt	nt	1.5*	nt
CCn1c(SCC(=O)N/N=C/c2c[nH]c3ccccc23)nnc1-c1ccc(Cl)cc1	nt	47	nt	nt	58	nt
COc1ccc(-c2cnnc(N/N=C/c3ccc(O)c(OC)c3)n2)cc1	nt	34	nt	nt	34	nt
CCOC(=O)C(C)(C)N(Cc1cccc(C)c1)S(=O)(=O)c1ccc(Cl)c([N+](=O)[O-])c1	nt	3.3*	nt	nt	1.7*	nt
O=C(CSc1nc2ccccc2c(=O)n1NC(=O)c1ccccc1)c1ccc(Cl)cc1	83	85	0.17	105	85	89
Cn1c(N)c(S(=O)(=O)c2ccc(Br)cc2)c2nc3ccccc3nc21	63	84	-0.47	97	77	13*
CCCOc1ccccc1C1NC(=O)NC(C)=C1C(=O)OCc1ccccc1 (stereo not drawn)	110	79	-2.5	100	85	95
CC(=O)c1sc(NC(=O)C(C)(C)C)nc1C	90	109	0.13	112	91	91
Cc1noc(C)c1COc1cccc(C(=O)OCC(=O)N2CC(=O)Nc3ccccc32)c1	60	19	2.5	59	19	22*
Cc1nn(-c2ccc(F)cc2)c(C)c1NS(=O)(=O)c1ccc2ccccc2c1	77	52	-1.4	96	62	36*
O=C(Oc1ccccc1C(=O)Nc1ccccc1)c1ccc(Br)c([N+](=O)[O-])c1	nt	101	nt	nt	96	nt
COc1cccc(-c2ncc3ccccn23)c1	84	91	-0.95	95	76	91
CC(C)n1c(SCC(=O)Nc2nc3c(s2)CCCC3)nc2c1c(=O)n(C)c(=O)n2C	79	71	-3	93	67	34*
CCOC(=O)C1=C(C)N=C2SC(C)C(=O)N2C1/C=C/c1ccccc1OC (stereo not drawn)	nt	78	0.77	nt	80	nt
CC(C)Nc1c(N)c(=O)oc2ccccc12	93	105	0.78	96	101	86
O=C(O)CCCNS(=O)(=O)c1ccc(NCc2ccccc2)c(C(=O)O)c1	99	94	-0.75	91	91	87
CC1=C(C)C(=O)NC(Nc2nc(C)c3cc(C)cc(C)c3n2)N1 (stereo not drawn)	24*	nt	nt	14*	nt	24*
O=C(Nc1cccc(-c2nc3ccccc3o2)c1)c1ccc(N2C(=O)C3C4C=CC(C4)C3C2=O)cc1 (stereo not drawn)	58	47	-3	73	53	39*
CN(C)S(=O)(=O)c1cc(NC(=O)COC(=O)C2CSC3(C)CCC(=O)N23)ccc1Cl (stereo not drawn)	nt	84	nt	nt	91	nt
COc1cc(C2Nc3ccc4ncccc4c3C3=C2C(=O)CCC3)cc(OC)c1O (stereo not drawn)	59	27	-0.32	56	22	27*
O=C(NC1CCCC1)c1cnn2c(C(F)(F)F)cc(-c3ccco3)nc12	85	62	-0.24	78	68	33*
COc1ccc(N(CCC#N)S(=O)(=O)c2cccc3nsnc23)cc1	nt	88	nt	nt	93	nt
O=C(NCCCN1CCCC1=O)c1ccccc1NS(=O)(=O)c1ccc(Br)cc1	88	100	0.3	92	95	89
O=C(NCCc1ccc(Cl)cc1)C1CCN(S(=O)(=O)N2CCC3(CC2)OCCO3)CC1	nt	74	3.2	nt	88	nt
COc1cc(C=C(C(C)=O)C(C)=O)ccc1O	89	83	-0.03	99	84	91
COC(=O)c1cccc(CSc2nnc(C)s2)c1	102	98	-0.26	96	107	90
CCCCNC(=O)c1ccc2c(SCC(=O)O)c3c(nc2c1)CCCC3	nt	102	0.08	nt	79	nt
O=C(OCC(=O)N1CCN(C(=O)c2ccco2)CC1)c1ccccc1OCc1ccc(Cl)cc1	92	53	0.53	94	66	68
CCOC(=O)c1ccc(NC(=O)Cn2cc3c(n2)CCC(C)C3)cc1 (stereo not drawn)	102	103	nt	103	89	90
O=C(Cc1cccs1)N1CCC(c2nc3c(nnn3Cc3ccccc3Cl)c(=O)[nH]2)CC1	90	77	-0.97	95	88	71
